# Screening results as filed in PubChem.
# KCNQ1 block: inhibitors of human KCNQ1 potassium channel. P51787. CHO-K1 KCNQ1, FluxOR thallium flux fluorescence; stronger effect = higher value. B-score at 10 µM. 1.3% of 310,000 active. AID 2642;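 active = compounds whose thallium flux B-score, printed positive for inhibition, exceeds three library SD while starting fluorescence stays within three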;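 note: channel opened by potassium depolarization with thallium stimulus after 20 min compound exposure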
# Kir21 inh: Kir2.1 (mouse) channel inhibition. HEK293-Kir2.1, FluxOR thallium flux fluorescence; stronger effect = lower value. B-score at 10 µM. 0.85% of 310,000 active;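 active = fluorescence ratio B-score at or below minus 3 SD of library scores, with starting-brightness B-score within 2 SD, cut at about -4.2 in these data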;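 note: channel flux triggered by added potassium and thallium sulfate stimulus; B-score of peak minus minimum fluorescence over baseline after thallium stimulus; more negative B-score means stronger Kir2.1 block with less thallium influx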
# KCNK3 inh: human KCNK3 channel inhibition, primary screen. B-score at 10 µM. O14649. CHO-KCNK3 thallium flux, FluxOR fluorescence; stronger effect = lower value. 0.84% of 340,000 active;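 active = B-score under library mean minus 4 SD, starting fluorescence ratio at most library mean plus 5 SD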;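 note: more negative B-score means stronger inhibition of thallium flux through KCNK3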
# hERG rescue: hERG (human) protection from proarrhythmic block | Q12809 | CHO-hERG, FluxOR thallium flux, dofetilide IC70 present | activation (rescue from dofetilide block), less the hit threshold, % at 10 µM | 0.51% of 310,000 active | AID 1511;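 active = activation above the mean of controls blocked by dofetilide plus 5 SD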;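 note: thallium influx through hERG after potassium depolarization seen as dye fluorescence rise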
# KCNQ1 act: human KCNQ1 channel potentiation or activation | P51787 | CHO-K1 KCNQ1, thallium flux FluxOR fluorescence; stronger effect = higher value | B-score at 10 µM | 0.35% of 310,000 active;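 active = fluorescence ratio B-score, a plate-corrected score, at least three library SD, with initial intensity B-score within 5 SD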
#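 assay system = KCNQ1-transfected CHO-K1 cells | medium = assay buffer with matched DMSO | probe or stimulus = depolarizing K+/Tl+ stimulus, K2SO4 and Tl2SO4 each 12.5 mM in 5x stock | dosing = single dose | incubation = dye 90 min, compound 20 min, room temperature | detection = kinetic FluxOR fluorescence, 10 s baseline plus 110 s post-stimulus | evaluation = ratio B score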
# KCNK9 inh: human KCNK9 channel inhibition; B-score at 10 µM; 1.2% of 310,000 active; HEK293 KCNK9, FluxOR thallium flux fluorescence; stronger effect = lower value; Q9NPC2;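 active = ratio B-score over 3 SD below the library mean, with starting fluorescence within 5 SD of its mean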;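 note: negative B-score means less thallium flux so channel inhibition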
# KCNK9 inh conf: confirmation of human KCNK9 potassium channel inhibitors | shares compounds with KCNK9 inh | HEK293 KCNK9 cells, FluxOR thallium flux fluorescence | inhibition, % at 10 µM | 43% of 4,900 active | AID 492992;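 active = thallium signal inhibited by more than 5 SD of the compound-free buffer control wells, on both duplicate plates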;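 note: 0% = assay buffer control wells without compound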
# Kir2-1 spec: mouse Kir2.1 off-target activity of KCNK9 modulators; shares compounds with KCNK9 inh; inhibition, % at 10 µM; AID 492993; 4% of 4,900 active; Kir2.1 cells, FluxOR thallium flux fluorescence;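 active = thallium signal drop more than 5 SD beyond the mean of the no-compound control wells, seen in both duplicate plates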;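 note: signal is fluorescence rise after thallium addition divided by baseline fluorescence; plate controls were assay buffer only for no effect and full block by chlorpromazine control for full effect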
# KCNK9 uninduced: second check of KCNK9 modulator effects in non-induced HEK293 cells; FluxOR thallium flux; shares compounds with KCNK9 inh; AID 492997; inhibition, % at 10 µM; 40% of 4,900 active;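 active = thallium signal drop beyond 5 SD of the untreated control mean, on both duplicate plates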;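 note: plate controls were buffer only IC0 wells for no effect and SID17386958 at its maximal inhibitory level for full effect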
# * = called active by the depositor; i = inactive; · = no result given. Only some compounds are listed: those with a hit (about 3.8% of all), similar ones and a draw of the others.
SMILES,KCNQ1 block,Kir21 inh,KCNK3 inh,hERG rescue,KCNQ1 act,KCNK9 inh,KCNK9 inh conf,Kir2-1 spec,KCNK9 uninduced
S=C(Nc1ccccc1)N1CCN(C(=S)Nc2ccccc2)CC1,i,1.3,·,-4,i,i,·,·,·
O=C1[C@@H]2[C@@H]3C[C@@H]([C@H]4ON=C(c5ccc(Cl)cc5)[C@@H]34)[C@@H]2C(=O)N1C1CCCCC1,i,-0.16,i,-6,i,i,i,i,i
CC(C)N(C(C)C)S(=O)(=O)c1ccc(N2CCc3ccccc3C2)nc1,i,2.1,i,-10,i,i,i,i,i
COc1ccc(CC2(C)OC(c3ccc(C)cc3)=NN2C(C)=O)cc1 (configuration not stated),i,-0.59,i,-17,i,i,i,i,i
COc1cc(CN2CCCC(C(=O)c3ccc4c5c(cccc35)CC4)C2)cc(OC)c1O (configuration not stated),i,-2.6,i,-18,i,i,i,i,i
CC(C)CC1Nc2ncnc(N3CCCCC3)c2N(Cc2ccccc2)C1=O (configuration not stated),i,-2.1,i,-9,i,-9.1*,39%*,i,38%*
CCOC(=O)c1c(NC(=O)CSc2nnc(C)s2)sc2c1CCC(C)C2 (configuration not stated),i,0.21,i,-13,i,-9.8*,i,i,52%*
CCCOC(=O)Cn1cnc2scc(-c3ccc(C)cc3)c2c1=O,i,0.9,i,-8,i,i,i,i,i
CS(=O)(=O)n1nc(OC(=O)c2cccs2)cc1N,i,-0.72,i,-7,i,i,·,·,·
O=C(CCc1ccccc1)C(=O)N1CCCC(C(=O)c2cccc(Cl)c2)C1 (configuration not stated),i,-0.48,i,-6,i,i,i,32%*,37%*
Brc1ccc(N=Nc2ccc3ccccc3n2)cc1,i,-0.12,i,-7,i,-10*,42%*,i,82%*
COc1ccc(C(=O)Nn2c(SCc3ccc([N+](=O)[O-])cc3)nc3ccccc3c2=O)cc1,i,-1.1,i,-7,i,-11*,56%*,i,32%*
O=C(Nc1ccc(Cl)cc1)NN1CC(=O)N(c2cccc(C(F)(F)F)c2)CC1=O,i,0.83,i,-6,i,i,·,·,·
O=C(O)CCCn1cc(NC(=O)COc2ccc(F)cc2)cn1,i,-1,i,-2,i,i,·,·,·
Fc1cccc(CCN2CCN=C2Nc2ccccc2)c1,·,·,i,·,·,·,·,·,·
Cn1c(=O)[nH]c(=O)c2c1[nH]c(=S)n2CCCc1ccccc1,i,-0.07,i,-2,i,i,i,i,28%*
S=c1[nH]nc(-c2cc3c(s2)-c2ccccc2CC3)o1,i,2.2,i,134*,71*,i,i,i,i
CC1CCCN(S(=O)(=O)c2ccc(S(=O)(=O)N3CCCC3)cc2)C1 (configuration not stated),i,-1.2,i,-11,i,i,·,·,·
CC(=O)c1ccc(N2CCN(S(=O)(=O)c3csc(C(N)=O)c3)CC2)cc1,i,-0.03,i,-5,i,i,·,·,·
CC(C)CC(=O)N1CCN(C(=O)CCC2CCCC2)CC1,i,0.14,i,-2,i,i,·,·,·
CC(C)CCOCC(=O)Nc1cccc(C(=O)O)c1,i,-0.7,i,-5,i,i,·,·,·
OC(CN1CCCCC1)Cn1c2ccccc2c2ccccc21 (configuration not stated),i,1.2,i,-5,i,i,·,·,·
O=C(NCc1ccccc1)C1=C[C@H](c2ccc3c(c2)OCO3)C[C@H](OCCCCO)O1,i,0,i,-9,i,i,i,i,i
COc1ccc(NC(=O)Cc2c(F)cccc2Cl)c(OC)c1,i,-0.66,i,-9,i,i,·,·,·
COCc1ccc(C(=O)N2CCCC(N(C)Cc3ccccc3)C2)s1 (configuration not stated),i,-0.32,i,-4,i,i,·,·,·
SMILES,KCNQ1 block,Kir21 inh,KCNK3 inh,hERG rescue,KCNQ1 act,KCNK9 inh,KCNK9 inh conf,Kir2-1 spec,KCNK9 uninduced
O=[N+]([O-])c1cc(CN2CCN(c3cccc(C(F)(F)F)c3)CC2)c2cccnc2c1O,i,-0.11,i,-3,i,i,i,i,i
Cc1c(C(=O)N(Cc2ccccc2)C2CCS(=O)(=O)C2)oc2ccccc12 (configuration not stated),i,-0.07,i,-11,i,i,·,·,·
Cc1cccc(C)c1-n1c(C)cc(/C=N/NC(=O)CSc2ncccn2)c1C,i,-0.67,i,-12,i,-9.5*,50%*,i,28%*
O=C(/C=C/c1ccccc1)NCCc1nc2ccccc2[nH]1,i,0,i,-8,i,i,·,·,·
CCCC/C=C/C(NC(=O)CCc1ccccc1)c1ccccc1 (configuration not stated),i,0.22,i,-5,i,-10*,48%*,i,35%*
CCOC(=O)[C@@H]1[C@H]2COc3ccccc3[C@H]2N2C(=O)N(c3ccc(C(F)(F)F)cc3)C(=O)[C@]12C,i,-0.6,i,-12,i,-8.6*,52%*,i,34%*
COCCn1nnnc1C(c1cccs1)N1CCN(c2cccc(C(F)(F)F)c2)CC1 (configuration not stated),i,0.33,i,-6,i,-14*,59%*,i,40%*
Cc1nc(NCc2cccnc2)c2c3c(sc2n1)CCCC3,i,-0.71,i,-11,i,i,·,·,·
CCOC(=O)c1c(NC(=O)CSc2nnc(-c3cccnc3)o2)sc2c1CCC2,i,1.3,i,-2,i,i,·,·,·
CCOC(=O)c1c(-c2ccc(-c3ccccc3)cc2)csc1NC(=O)CNCCN(C)C,6*,-3.7,i,-31,i,-10*,57%*,32%*,29%*
COc1ccc(NCc2nc3ccccc3n2CCOc2ccccc2)cc1,i,-4.5*,i,-5,i,-11*,i,i,33%*
